Reference: ChEMBL document CHEMBL3603756, “Synthesis and apoptotic activity of new pyrazole derivatives in cancer cell lines” (2015)
Activity calls are given as the source filed them. The rule behind the calls is not given here.

Experiments:
[1] = tested on: HEp-2; experiment: Reduction in livin protein levels in human Hep2 cells at 50 ug/ml incubated for 24 hrs by protein array method; format: functional, cell-based
[2] = Reduction in PRKAA2 gene expression in human Hep2 cells at 50 ug/ml incubated for 24 hrs by real-time PCR method; format: functional, cell-based; details: HEp-2
Summary of the method: (§1)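 HEp-2 cells were treated 24 h at 10 or 50 µg/mL. Total RNA was extracted with Trizol, and 2 µg was reverse-transcribed. 50 ng cDNA went into TaqMan real-time PCR with beta-actin as endogenous control. Relative expression was calculated by the ∆∆CT method. Each experiment was run three times.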

[3] = tested on: HEp-2; experiment: Induction of cell cycle arrest in human Hep2 cells assessed accumulation at G0/G1 phase at 10 ug/ml incubated for 24 hrs by propidium iodide staining based flow cytometry (reference value: 74.51%); format: functional
[4] = tested on: HEp-2; experiment: Reduction in c-IAP2 levels in human Hep2 cells at 50 ug/ml incubated for 24 hrs by protein array method; format: functional, cell-based
[5] = Reduction in PRKAA2 gene expression in human Hep2 cells at 10 ug/ml incubated for 24 hrs by real-time PCR method; format: functional, cell-based; details: HEp-2; summary of the method: as §1
[6] = Cytotoxicity against human Hep2 cells assessed as cell viability at 25 ug/ml incubated for 24 hrs by MTS assay; format: functional; details: HEp-2, 24 h, read-out: Activity
Summary of the method: (§2)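 Cells were held at 37 °C, 5% CO2 in humid air. HEp-2 (5 x 10³/well) and HCT-8 (7 x 10³/well) grew in DMEM + 10% heat-inactivated FBS and got compound (binary dilutions) 24 h after seeding. THP-1 (5 x 10³ cells, RPMI-1640 + 10% FBS) were added directly to the dilutions. Exposure lasted 24 h. MTS (CellTiter 96 AQueous One) read-out was absorbance at 490 nm.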

[7] = tested on: HEp-2; experiment: Reduction in survivin protein levels in human Hep2 cells at 50 ug/ml incubated for 24 hrs by protein array method; format: functional, cell-based
[8] = tested on: THP-1; experiment: Cytotoxicity against human THP1 cells assessed as cell viability at 12.5 ug/ml incubated for 24 hrs by MTS assay; format: functional; details: THP-1, 24 h, read-out: Activity; summary of the method: as §2
[9] = tested on: THP-1; experiment: Cytotoxicity against human THP1 cells assessed as cell viability at 25 ug/ml incubated for 24 hrs by MTS assay; format: functional; details: THP-1, 24 h, read-out: Activity; summary of the method: as §2
[10] = tested on: HEp-2; experiment: Induction of cell cycle arrest in human Hep2 cells assessed accumulation at S phase at 50 ug/ml incubated for 24 hrs by propidium iodide staining based flow cytometry (reference value: 21.06%); format: functional
[11] = tested on: HCT-8; experiment: Induction of apoptosis in human HCT8 cells assessed early apoptosis level at 50 ug/ml incubated for 24 hrs by annexin V-FITC and propidium iodide staining based flow cytometry (reference value: 0.75%); format: functional
[12] = Cytotoxicity against human HCT8 cells assessed as cell viability at 50 ug/ml incubated for 24 hrs by MTS assay; format: functional; details: HCT-8, 24 h, read-out: Activity; summary of the method: as §2
[13] = tested on: HEp-2; experiment: Reduction in c-IAP1 levels in human Hep2 cells at 50 ug/ml incubated for 24 hrs by protein array method; format: functional, cell-based
[14] = Cytotoxicity against human HCT8 cells assessed as cell viability at 25 ug/ml incubated for 24 hrs by MTS assay; format: functional; details: HCT-8, 24 h, read-out: Activity; summary of the method: as §2
[15] = tested on: HEp-2; experiment: Induction of cell cycle arrest in human Hep2 cells assessed accumulation at G2/M phase incubated for 24 hrs by propidium iodide staining based flow cytometry; format: functional
[16] = tested on: HEp-2; experiment: Increase in caspase-8 levels in human Hep2 cells at 50 ug/ml incubated for 24 hrs by protein array method; format: functional, cell-based
[17] = tested on: HCT-8; experiment: Induction of apoptosis in human HCT8 cells assessed necrosis level at 50 ug/ml incubated for 24 hrs by annexin V-FITC and propidium iodide staining based flow cytometry (reference value: 1.12%); format: functional
[18] = Cytotoxicity against human Hep2 cells assessed as cell viability at 12.5 ug/ml incubated for 24 hrs by MTS assay; format: functional; details: HEp-2, 24 h, read-out: Activity; summary of the method: as §2
[19] = tested on: THP-1; experiment: Cytotoxicity against human THP1 cells assessed as cell viability at 50 ug/ml incubated for 24 hrs by MTS assay; format: functional; details: THP-1, 24 h, read-out: Activity; summary of the method: as §2
[20] = tested on: HEp-2; experiment: Increase in Fas/TNFRSF6 protein expression in human Hep2 cells at 50 ug/ml incubated for 24 hrs by protein array method; format: functional, cell-based
[21] = Reduction in PRKAA1 gene expression in human Hep2 cells at 10 ug/ml incubated for 24 hrs by real-time PCR method; format: functional, cell-based; details: HEp-2; summary of the method: as §1
[22] = tested on: HEp-2; experiment: Increase in TRAIL-R2 protein expression in human Hep2 cells at 50 ug/ml incubated for 24 hrs by protein array method; format: functional, cell-based
[23] = tested on: HCT-8; experiment: Induction of apoptosis in human HCT8 cells assessed late apoptosis level at 50 ug/ml incubated for 24 hrs by annexin V-FITC and propidium iodide staining based flow cytometry (reference value: 4.8%); format: functional
[24] = tested on: HEp-2; experiment: Induction of cell cycle arrest in human Hep2 cells assessed accumulation at G0/G1 phase at 50 ug/ml incubated for 24 hrs by propidium iodide staining based flow cytometry (reference value: 74.51%); format: functional
[25] = tested on: HEp-2; experiment: Induction of cell cycle arrest in human Hep2 cells assessed accumulation at S phase at 10 ug/ml incubated for 24 hrs by propidium iodide staining based flow cytometry (reference value: 21.06%); format: functional
[26] = tested on: HCT-8; experiment: Induction of apoptosis in human HCT8 cells assessed viable cells level at 50 ug/ml incubated for 24 hrs by annexin V-FITC and propidium iodide staining based flow cytometry (reference value: 93.3%); format: functional
[27] = tested on: HEp-2; experiment: Reduction in HSP27 protein levels in human Hep2 cells at 50 ug/ml incubated for 24 hrs by protein array method; format: functional, cell-based
[28] = Cytotoxicity against human HCT8 cells assessed as cell viability at 12.5 ug/ml incubated for 24 hrs by MTS assay; format: functional; details: HCT-8, 24 h, read-out: Activity; summary of the method: as §2
[29] = tested on: HEp-2; experiment: Increase in cleaved-caspase-3 levels in human Hep2 cells at 50 ug/ml incubated for 24 hrs by protein array method; format: functional, cell-based
[30] = tested on: HEp-2; experiment: Increase in FADD protein expression in human Hep2 cells at 50 ug/ml incubated for 24 hrs by protein array method; format: functional, cell-based
[31] = tested on: HEp-2; experiment: Induction of apoptosis in human Hep2 cells assessed as increase in p53 S15/S46/S392 phosphorylation level at 50 ug/ml incubated for 24 hrs by protein array method; format: functional, cell-based
[32] = tested on: HEp-2; experiment: Reduction in HSP70 protein levels in human Hep2 cells at 50 ug/ml incubated for 24 hrs by protein array method; format: functional, cell-based
[33] = tested on: HEp-2; experiment: Induction of cell cycle arrest in human Hep2 cells assessed accumulation at G2/M phase at 10 ug/ml incubated for 24 hrs by propidium iodide staining based flow cytometry (reference value: 7.82%); format: functional
[34] = Reduction in PRKAA1 gene expression in human Hep2 cells at 50 ug/ml incubated for 24 hrs by real-time PCR method; format: functional, cell-based; details: HEp-2; summary of the method: as §1
[35] = tested on: HEp-2; experiment: Increase in TRAIL-R1 protein expression in human Hep2 cells at 50 ug/ml incubated for 24 hrs by protein array method; format: functional, cell-based
[36] = tested on: HEp-2; experiment: Reduction in XIAP levels in human Hep2 cells at 50 ug/ml incubated for 24 hrs by protein array method; format: functional, cell-based
[37] = Cytotoxicity against human Hep2 cells assessed as cell viability at 50 ug/ml incubated for 24 hrs by MTS assay; format: functional; details: HEp-2, 24 h, read-out: Activity; summary of the method: as §2
[38] = tested on: HEp-2; experiment: Induction of cell cycle arrest in human Hep2 cells assessed accumulation at G2/M phase at 50 ug/ml incubated for 24 hrs by propidium iodide staining based flow cytometry (reference value: 7.82%); format: functional
[39] = tested on: HEp-2; experiment: Reduction in pro-caspase-3 levels in human Hep2 cells at 50 ug/ml incubated for 24 hrs by protein array method; format: functional, cell-based
[40] = tested on: HEp-2; experiment: Increase in cyclin B gene expression in human Hep2 cells at 10 ug/ml incubated for 24 hrs by real-time PCR method; format: functional, cell-based; summary of the method: as §1
[41] = tested on: HEp-2; experiment: Increase in cyclin B gene expression in human Hep2 cells at 50 ug/ml incubated for 24 hrs by real-time PCR method; format: functional, cell-based; summary of the method: as §1

SMILES | Activity [2] | Activity [3] [%] | Activity [5] | viability at 25 µg/mL [6] [%] | viability at 12.5 µg/mL [8] [%] | viability at 25 µg/mL [9] [%] | Activity [10] [%] | Activity [11] [%] | viability at 50 µg/mL [12] [%] | viability at 25 µg/mL [14] [%] | Activity [15] | Activity [17] [%] | viability at 12.5 µg/mL [18] [%] | viability at 50 µg/mL [19] [%] | Activity [21] | Activity [23] [%] | Activity [24] [%] | Activity [25] [%] | Activity [26] [%] | viability at 12.5 µg/mL [28] [%] | further results
Cn1cc(C(=O)/N=C2\SCC(C)(O)N2c2ccc(I)cc2)cn1 (centres undefined) | Active | 74.73 | Active | 100 | 97 | 84.1 | 27.01 | 4.96 | 90.2 | 100 | Dose-dependent effect | 1.44 | 100 | 38.4 | Active | 3.37 | 43.62 | 17.85 | 90.2 | 100 | Activity [1]: Active; Activity [4]: Active; Activity [7]: Active; Activity [13]: Active; Activity [16]: Active; Activity [20]: Active; Activity [22]: Active; Activity [27]: Active; Activity [29]: Active; Activity [30]: Active; Activity [31]: Active; Activity [32]: Active; Activity [33]: 14.92%; Activity [34]: Active; Activity [35]: Active; Activity [36]: Active; viability at 50 µg/mL [37]: 89%; Activity [38]: 33.4%; Activity [39]: Active
Cn1cc(C(=O)NC(=S)Nc2ccccc2Br)cn1 | inactive | 74.41 | inactive | 100 | 98 | 59.4 | 21.87 | 1.23 | 91.5 | 100 | Dose-dependent effect | 1.87 | 100 | 31.9 | inactive | 5.41 | 70.17 | 19.09 | 91.5 | 100 | Activity [40]: Active; Activity [41]: Active; Activity [33]: 10.28%; Activity [34]: inactive; viability at 50 µg/mL [37]: 80%; Activity [38]: 15.93%
Cc1cs/c(=N\C(=O)c2cnn(C)c2)n1-c1ccc(I)cc1 | Active | 66.94 | Active | 100 | 99 | 86.9 | 27.45 | 2.91 | 91.8 | 100 | Dose-dependent effect | 1.41 | 100 | 37.2 | Active | 3.89 | 50.7 | 23.56 | 91.8 | 100 | Activity [1]: Active; Activity [4]: Active; Activity [7]: Active; Activity [13]: Active; Activity [16]: Active; Activity [20]: Active; Activity [22]: Active; Activity [27]: Active; Activity [29]: Active; Activity [30]: Active; Activity [31]: Active; Activity [32]: Active; Activity [33]: 9.07%; Activity [34]: Active; Activity [35]: Active; Activity [36]: Active; viability at 50 µg/mL [37]: 90%; Activity [38]: 25.92%; Activity [39]: Active
